Results collected from several papers.
Compare with care: the assays were run in different laboratories.
Organism: Mycobacterium tuberculosis
Read-out: microbial growth

With `CO/N=C(\C(=O)N[C@@H]1C(=O)N2C(C(=O)O)=C(COC(C)=O)CS[C@H]12)c1csc(N)n1` the MIC was 16 µg/mL (resazurin; H37RA; 14 days).
`CC(C)[C@H]1CO[C@]23CCN(Cc4ccccc4)C[C@H]2CCC(=O)N13` gave an MIC of 7.3 µM (H37RV; 7 days).
With `[H]/N=C(/N)N[C@H]1[C@H](O)[C@@H](O)[C@H](O[C@@H]2O[C@@H](C)[C@](O)(C=O)[C@H]2O[C@@H]2O[C@@H](CO)[C@H](O)[C@@H](O)[C@@H]2NC)[C@@H](N/C(N)=N\[H])[C@@H]1O` the MIC was 6.25 µg/mL (resazurin; H37RV).
For `CC(=O)O[C@H]1C[C@@]2(C)[C@@H](C[C@@H](O)[C@H]3[C@@]4(C)CC[C@@H](O)[C@@H](C)[C@@H]4CC[C@@]32C)/C1=C(\CCC=C(C)C)C(=O)O`, the MIC was 4 µg/mL (resazurin; H37RA; 14 days).
With `CC1=NN(CNc2c(O)c(S(=O)(=O)O)cc3ccccc23)C(=O)C1=NNn1c(-c2ccccc2)nc2ccccc2c1=O` the MIC was 20.9 µM (resazurin; H37RV).
The MIC of `Cc1c(Cc2ccc(C(C)(C)C)cc2)c(=O)n2c([nH]c3ccccc32)c1C#N` is reported as 1 µg/mL (broth dilution; H37RV).
The MIC of `CC[C@@H](CO)NCCN[C@@H](CC)CO` is reported as 5 µg/mL (H37RV).
With `COC(=O)c1cc(-c2cccc(NC(=S)Nc3ccc(C)cc3)c2)on1` the MIC was 2 µg/mL (ATCC27294 H37RV; 7 days).
`[H]/N=C(/N)N[C@H]1[C@H](O)[C@@H](O)[C@H](O[C@@H]2O[C@@H](C)[C@](O)(C=O)[C@H]2O[C@@H]2O[C@@H](CO)[C@H](O)[C@@H](O)[C@@H]2NC)[C@@H](N/C(N)=N\[H])[C@@H]1O` gave an MIC of 1.5 µM (H37RV; 5 days).
The MIC of `CC(C)CC=CC=CC(=O)NC(CC(N)=O)C(=O)NC1C(=O)NC(c2ccc(O)cc2)C(=O)NC(CCCN)C(=O)NC(C(C)O)C(=O)NC(c2ccc(O)cc2)C(=O)NC(c2ccc(O)cc2)C(=O)NC(C(C)O)C(=O)NC(Cc2ccccc2)C(=O)NC(CCCN)C(=O)NC(c2ccc(OC3OC(CO)C(O)C(O)C3OC3OC(CO)C(O)C(O)C3O)cc2)C(=O)NC(C(C)O)C(=O)NC(c2ccc(O)cc2)C(=O)NCC(=O)NC(CC(C)C)C(=O)NC(C)C(=O)NC(c2ccc(O)c(Cl)c2)C(=O)OC1C(N)=O` (stereo not shown) is reported as 6.25 to 12.5 µg/mL (H37RV; 14 days).
The MIC of `Cc1ccc(C)n1-c1ccc(-c2nnc(-c3c(Cl)cccc3Cl)[nH]2)cc1` is reported as 8 µg/mL (broth dilution; H37RV; 21 days).
`O=C1C(=NNc2nc(-c3ccccc3)cs2)C(N=Cc2ccc([N+](=O)[O-])cc2)=NN1c1ccccc1` gave an MIC of 50.5 µM (resazurin; H37RV; 5 days).
`CC1CCC2(CC1)SCC(=O)N2NC(=O)c1[nH]c2ccc(Cl)cc2c1-c1ccccc1` (stereo not shown) has an MIC of 31 µM (ATCC27294 H37RV).
The MIC of `NNC(=O)c1ccncc1` is reported as 0.14 µM (W4).
For `CCCCCCC/C=C\C(O)C#CC#CC(=O)CCOC` (stereo not shown), the MIC was > 60 µg/mL (resazurin; ATCC35801 ERDMAN; 7 days).
`C=C[C@@]1(C)CC[C@@H]2C(C)(C)c3cccc4[nH]c5c(c34)[C@@]2(O)[C@]1(C#N)[C@H]1O[C@H]1C5(C)C` has an MIC of 11.3 µM (H37RV).
For `O=C(CCNS(=O)(=O)c1ccccc1[N+](=O)[O-])N1CCN(C(c2ccc(F)cc2)c2ccc(F)cc2)CC1`, the MIC was > 25 µg/mL (ATCC27294 H37RV).
`CC(C)[C@H]1CO[C@]23CCN(Cc4ccc(C(F)(F)F)cc4)C[C@H]2CCC(=O)N13` has an MIC of 0.13 µM (resazurin; H37RV; 7 days).
`O=c1nc(N2CCN(CC3CCCCC3)CC2)sc2c([N+](=O)[O-])cc(C(F)(F)F)cc12` gave an MIC of 0.002 µM (resazurin; H37RV).
`CCC1CCC2(CC1)SC(C)C(=O)N2NC(=O)c1[nH]c2ccc(Cl)cc2c1-c1ccccc1` (stereo not shown) has an MIC of 1000 µM (ATCC27294 H37RV).
`COC(=O)c1cc(-c2cccc(NC(=O)Nc3ccc(Cl)c(C(F)(F)F)c3)c2)on1` gave an MIC of > 64 µg/mL (ATCC27294 H37RV; 7 days).
The MIC of `O=C(NN1C(=O)CSC12CCCC2)c1[nH]c2ccc(Cl)cc2c1-c1ccccc1` is reported as 1000 µM (ATCC27294 H37RV).
With `Cc1cc(=O)[nH]n1C(=O)c1ccc(-n2c(C)ccc2C)cc1` the MIC was 2 µg/mL (broth dilution; H37RV; 21 days).
`[H]/N=C(/N)N[C@H]1[C@H](O)[C@@H](O)[C@H](O[C@@H]2O[C@@H](C)[C@](O)(C=O)[C@H]2O[C@@H]2O[C@@H](CO)[C@H](O)[C@@H](O)[C@@H]2NC)[C@@H](N/C(N)=N\[H])[C@@H]1O` has an MIC of 0.5 µg/mL (ATCC27294 H37RV; 7 days).
`O=C1C(=NNc2nc(-c3ccccc3)cs2)C(N=Cc2ccc(Cl)cc2)=NN1c1ccccc1` gave an MIC of 25 µg/mL (resazurin; H37RV).
`C=CCOc1cc(O)cc(O)c1C(=O)[C@@H](C)CC` has an MIC of 100 µg/mL (broth dilution; H37RV).
`CO[C@H]1/C=C/O[C@@]2(C)Oc3c(C)c(O)c4c(O)c(c(/C=N/N5CCN(C)CC5)c(O)c4c3C2=O)NC(=O)/C(C)=C\C=C\[C@H](C)[C@H](O)[C@@H](C)[C@@H](O)[C@@H](C)[C@H](OC(C)=O)[C@@H]1C` has an MIC of 0.009 µM (H37RV).
`COC(=O)c1cc(-c2cccc(NC(=S)Nc3ccc(Cl)cc3)c2)on1` gave an MIC of 1 µg/mL (ATCC27294 H37RV; 7 days).
For `CC(C)(C)C1CCC2(CC1)SCC(=O)N2NC(=O)c1[nH]c2ccc(Cl)cc2c1-c1ccccc1` (stereo not shown), the MIC was 16 µM (ATCC27294 H37RV).
With `COC(=O)c1cc(-c2cccc(NC(=O)Nc3cc(Cl)ccc3Cl)c2)on1` the MIC was 2 µg/mL (ATCC27294 H37RV; 7 days).
`[O-][n+]1ccccc1SSc1cccc[n+]1[O-]` gave an MIC of 0.23 µM (resazurin).
The MIC of `COc1nc2ccc(Br)cc2cc1[C@@H](c1ccccc1)[C@@](O)(CCN(C)C)c1cccc2ccccc12` is reported as 0.06 µg/mL.
`O=[N+]([O-])c1cn2c(n1)OC[C@@H](OCc1ccc(N3CCCCC3)cc1)C2` gave an MIC of 0.4 to 0.8 µg/mL (H37RV).
The MIC of `O=C1C(Cl)=C(Cl)C(=O)c2ccccc21` is reported as 10 µg/mL (H37RV; 14 days).
For `Cc1ccn2c(C(=O)NCc3ccc(S(F)(F)(F)(F)F)cc3)c(C)nc2c1`, the MIC was 0.25 µM (H37RV; 5 days).
`COC(=O)c1cc(-c2cccc(NC(=O)Nc3ccc(C)c(Cl)c3)c2)on1` has an MIC of 16 µg/mL (ATCC27294 H37RV; 7 days).
`CO[C@H]1/C=C/O[C@@]2(C)Oc3c(C)c(O)c4c(O)c(c(/C=N/N5CCN(C)CC5)c(O)c4c3C2=O)NC(=O)/C(C)=C\C=C\[C@H](C)[C@H](O)[C@@H](C)[C@@H](O)[C@@H](C)[C@H](OC(C)=O)[C@@H]1C` has an MIC of 0.06 µg/mL (ATCC27294 H37RV; 8 days).
For `Cc1ccc(C)n1-c1ccc(-c2nnc(-c3cccc([N+](=O)[O-])c3)[nH]2)cc1`, the MIC was 16 µg/mL (broth dilution; H37RV; 21 days).
For `Cc1ccc2nc(C)c(C(=O)NCc3ccc(S(F)(F)(F)(F)F)cc3)n2c1`, the MIC was 0.014 µM (H37RV; 5 days).
`COC(=O)c1cc(-c2cccc(NC(=S)Nc3cccc(Br)c3)c2)on1` has an MIC of 8 µg/mL (ATCC27294 H37RV; 7 days).
With `CO[C@@H]1[C@@H](OC(N)=O)[C@@H](O)[C@H](Oc2ccc3c(O)c(NC(=O)c4ccc(O)c(CC=C(C)C)c4)c(=O)oc3c2C)OC1(C)C` the MIC was 8 µg/mL (resazurin; H37RA; 14 days).
`COC(=O)c1cc(-c2cccc(NC(=S)Nc3ccc(F)cc3)c2)on1` gave an MIC of 4 µg/mL (ATCC27294 H37RV; 7 days).
`O=C1C(=NNc2nc(-c3ccccc3)cs2)C(N=Cc2ccc(O)cc2O)=NN1c1ccccc1` gave an MIC of 6.25 µg/mL (resazurin; H37RV).
